Test results: ChEMBL document CHEMBL5321284, “Discovery of a First-in-Class Degrader for the Lipid Kinase PIKfyve” (J Med Chem, 2023)
Active and inactive are the calls of the source.

Key:
[1] = target: T1, von Hippel-Lindau disease tumor suppressor/1-phosphatidylinositol 3-phosphate 5-kinase (Homo sapiens) (UniProt Q9Y2I7+P40337); experiment: PROTAC activity at VHL/PIKfyve in human VCaP cells assessed as downregulation of PIKfyve expression at 300 nM measured after 4 hrs by TMT-labeled mass spectrometry; type: cell-based
T1 sequence (P40337 whole entry partner): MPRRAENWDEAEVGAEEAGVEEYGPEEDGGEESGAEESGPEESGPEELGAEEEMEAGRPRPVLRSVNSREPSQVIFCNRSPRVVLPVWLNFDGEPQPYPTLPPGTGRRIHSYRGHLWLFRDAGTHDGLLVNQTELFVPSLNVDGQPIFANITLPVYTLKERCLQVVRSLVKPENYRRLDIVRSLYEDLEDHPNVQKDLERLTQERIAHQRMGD
T1 sequence (Q9Y2I7 2-2098 limits assumed): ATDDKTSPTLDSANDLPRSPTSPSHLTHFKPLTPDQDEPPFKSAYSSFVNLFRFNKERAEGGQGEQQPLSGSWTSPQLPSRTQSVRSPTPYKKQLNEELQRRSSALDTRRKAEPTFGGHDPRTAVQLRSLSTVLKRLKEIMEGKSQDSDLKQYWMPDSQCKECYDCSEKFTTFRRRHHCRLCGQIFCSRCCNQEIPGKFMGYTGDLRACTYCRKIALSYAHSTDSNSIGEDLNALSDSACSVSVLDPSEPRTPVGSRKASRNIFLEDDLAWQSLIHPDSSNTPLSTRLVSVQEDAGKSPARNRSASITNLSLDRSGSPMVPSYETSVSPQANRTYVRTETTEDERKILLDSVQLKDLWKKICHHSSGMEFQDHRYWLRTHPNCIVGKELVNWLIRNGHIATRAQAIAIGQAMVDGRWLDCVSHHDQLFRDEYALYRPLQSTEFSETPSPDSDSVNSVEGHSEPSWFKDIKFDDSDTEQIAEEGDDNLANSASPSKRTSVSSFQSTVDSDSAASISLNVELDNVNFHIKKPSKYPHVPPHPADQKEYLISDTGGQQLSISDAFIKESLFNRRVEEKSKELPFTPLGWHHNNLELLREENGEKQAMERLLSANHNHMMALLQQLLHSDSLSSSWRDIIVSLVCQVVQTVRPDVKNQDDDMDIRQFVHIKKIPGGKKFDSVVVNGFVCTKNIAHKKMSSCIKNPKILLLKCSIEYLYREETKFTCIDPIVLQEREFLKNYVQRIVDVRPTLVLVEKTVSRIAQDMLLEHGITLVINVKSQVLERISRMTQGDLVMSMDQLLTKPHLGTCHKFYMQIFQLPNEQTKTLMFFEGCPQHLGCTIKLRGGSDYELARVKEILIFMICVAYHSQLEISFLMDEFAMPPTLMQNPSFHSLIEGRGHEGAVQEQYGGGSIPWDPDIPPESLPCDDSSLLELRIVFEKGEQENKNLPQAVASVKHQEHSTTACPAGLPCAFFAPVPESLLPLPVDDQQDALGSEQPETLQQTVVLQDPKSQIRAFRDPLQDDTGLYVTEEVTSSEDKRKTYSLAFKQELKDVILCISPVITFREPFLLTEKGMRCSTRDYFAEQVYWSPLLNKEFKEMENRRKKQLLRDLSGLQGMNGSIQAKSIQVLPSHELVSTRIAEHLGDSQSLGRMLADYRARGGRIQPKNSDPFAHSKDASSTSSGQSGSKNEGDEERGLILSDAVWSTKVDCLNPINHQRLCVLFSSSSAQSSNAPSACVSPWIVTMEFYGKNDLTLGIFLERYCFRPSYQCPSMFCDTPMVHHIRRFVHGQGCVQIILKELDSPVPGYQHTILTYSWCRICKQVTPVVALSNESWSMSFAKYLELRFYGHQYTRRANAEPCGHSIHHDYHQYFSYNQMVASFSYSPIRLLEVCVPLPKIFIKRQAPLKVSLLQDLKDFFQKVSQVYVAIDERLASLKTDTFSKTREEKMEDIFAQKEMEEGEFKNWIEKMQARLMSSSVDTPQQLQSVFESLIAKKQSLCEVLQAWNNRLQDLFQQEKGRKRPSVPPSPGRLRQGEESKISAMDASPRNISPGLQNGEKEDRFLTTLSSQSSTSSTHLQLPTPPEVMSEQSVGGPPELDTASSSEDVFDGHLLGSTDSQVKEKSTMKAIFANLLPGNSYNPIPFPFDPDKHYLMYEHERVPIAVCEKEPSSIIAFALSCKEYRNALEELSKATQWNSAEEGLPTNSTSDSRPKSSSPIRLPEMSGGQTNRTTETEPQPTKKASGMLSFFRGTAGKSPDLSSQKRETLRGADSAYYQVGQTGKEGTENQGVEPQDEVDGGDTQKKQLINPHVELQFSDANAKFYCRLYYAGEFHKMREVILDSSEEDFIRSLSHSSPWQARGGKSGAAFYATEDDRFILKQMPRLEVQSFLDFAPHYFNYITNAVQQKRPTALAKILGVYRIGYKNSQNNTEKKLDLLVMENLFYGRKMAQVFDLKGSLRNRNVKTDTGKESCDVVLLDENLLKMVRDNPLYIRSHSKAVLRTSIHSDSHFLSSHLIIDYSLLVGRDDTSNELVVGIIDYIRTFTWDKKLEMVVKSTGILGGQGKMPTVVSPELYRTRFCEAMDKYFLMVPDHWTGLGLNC
Summary of the method: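 VCaP cells plated 3×10^6 per well overnight, then DMSO or 300 nM for 4 h; TMT-labeled quantitative global proteomics, mass-spec quantification of PIKfyve and lipid kinases.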

LTL-331R [2] = experiment: Antitumor activity against human LTL-331R xenografted in CB17 mouse assessed as inhibition of tumor cell proliferation at 15 mg/kg, ip at 5 days on and 2 days off regimen for 17 days by digital caliper analysis; type: functional, organism-based; conditions: time 17.0 day
Summary of the method: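 LTL-331R PDX; once-daily IP dosing, 5 days on/2 days off for 17 days, vehicle 5% DMSO/95% of 40% hydroxypropyl-β-cyclodextrin; tumors measured at least twice weekly by caliper, volume (π/6)(L×W²); vehicle vs treated compared by two-tailed unpaired t test.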

CWR22R [3] = experiment: Inhibition of autophagy in human 22Rv1 cells assessed as increase in p62 expression incubated for 24 hrs by immunoblot analysis; type: functional, cell-based; conditions: dose 10-3000 nM
Summary of the method: (§1)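 22RV1, LNCaP or PC3 cells (5% CO2, 37 °C) exposed to increasing concentrations for 24 h; RIPA lysates with protease/phosphatase inhibitors, 4–12% Bis-Tris SDS-PAGE, PVDF, milk block, immunoblotted for PIKfyve and autophagy markers LC3A/B and p62, ECL detection.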

Mus musculus = experiment: In vivo induction of PIKfyve degradation in tumor of LTL-331R-xenografted CB17 mouse assessed as downregulation of PIKfyve expression at 4 to 10 mg/kg, ip for 4 days by western blot analysis; type: functional, organism-based; conditions: dose 4-10 mg/kg, time 4.0 day
Summary of the method: (§2)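 LTL-331R prostate cancer PDX; IP once daily for 3 days at 4 or 10 mg/kg in 5% DMSO/95% of 40% hydroxypropyl-β-cyclodextrin (freshly dissolved); tumors collected 24 h after last dose on day 4; whole tumor lysate immunoblotted for PIKfyve, LC3A/B, GAPDH, or TUNEL in situ cell death staining.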

[4] = target: T1, von Hippel-Lindau disease tumor suppressor/1-phosphatidylinositol 3-phosphate 5-kinase (Homo sapiens); experiment: PROTAC activity at VHL/PIKfyve in human VCaP cells assessed as induction of PIKfyve degradation at 0.1 to 0.3 uM incubated for 24 hrs in presence of PIKfyve inhibitor, apilimod by immunoblot analysis; type: cell-based; conditions: dose 0.1-0.3 µM
Summary of the method: (§3)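 VCaP cells given increasing concentrations of degrader with or without warhead 1 or VHL ligand VL285 for 24 h; immunoblot of PIKfyve and GAPDH.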

VCaP [5] = experiment: Antiproliferative activity against human VCaP cells assessed as inhibition of cell proliferation incubated for 4 hrs followed by culturing in compound-free medium for 2 weeks by crystal violet staining based analysis; type: functional
Summary of the method: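 VCaP cells treated 4 h, compound removed, then cultured 2 weeks in drug-free medium; long-term viability by crystal violet staining.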

LTL-331R [6] = experiment: Antitumor activity against human LTL-331R xenografted in CB17 mouse assessed as induction of tumor cell death at 4 to 10 mg/kg, ip for 4 days by TUNEL assay; type: functional, organism-based; conditions: dose 4-10 mg/kg, time 4.0 day; summary of the method: as §2
[7] = target: T1, von Hippel-Lindau disease tumor suppressor/1-phosphatidylinositol 3-phosphate 5-kinase (Homo sapiens); experiment: PROTAC activity at VHL/PIKfyve in human 22RV1 cells assessed as downregulation of PIKfyve expression at 10 to 3000 nM measured after 24 hrs by immunoblot analysis; type: cell-based; conditions: dose 10-3000 nM
Summary of the method: (§4)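 22RV1, LNCaP or PC3 cells given increasing concentrations for 24 h; RIPA lysates immunoblotted for PIKfyve with GAPDH loading control, ECL detection.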

[8] = target: T1, von Hippel-Lindau disease tumor suppressor/1-phosphatidylinositol 3-phosphate 5-kinase (Homo sapiens); experiment: PROTAC activity at VHL/PIKfyve in human VCaP cells assessed as induction of PIKfyve degradation at 300 nM incubated for 4 hrs followed by culturing in compound-free medium for 72 hrs by immunoblot analysis; type: cell-based
Summary of the method: (§5)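 VCaP cells treated 4 h, compounds removed, cultured 72 h in compound-free medium; whole cell lysates immunoblotted for PIKfyve, LC3A/B and GAPDH (RIPA lysis, 4–12% Bis-Tris gels, PVDF, ECL).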

[9] = target: T1, von Hippel-Lindau disease tumor suppressor/1-phosphatidylinositol 3-phosphate 5-kinase (Homo sapiens); experiment: PROTAC activity at VHL/PIKfyve in human LNCaP cells assessed as downregulation of PIKfyve expression at 10 to 3000 nM measured after 24 hrs by immunoblot analysis; type: cell-based; conditions: dose 10-3000 nM; summary of the method: as §4
VCaP [10] = experiment: Antiproliferative activity against human VCaP cells assessed as inhibition of cell proliferation incubated for 24 hrs followed by culturing in compound-free medium for 2 weeks by crystal violet staining based analysis; type: functional
Summary of the method: (§6)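 VCaP cells exposed either 24 h then washed and chased 2 weeks in compound-free medium, or continuously for 2 weeks; long-term viability visualized by crystal violet staining; IC50 calculated for each condition.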

[11] = target: T1, von Hippel-Lindau disease tumor suppressor/1-phosphatidylinositol 3-phosphate 5-kinase (Homo sapiens); experiment: PROTAC activity at VHL/PIKfyve in human VCaP cells assessed as induction of PIKfyve degradation at 0.1 uM incubated for 24 hrs by immunoblot analysis; type: cell-based
Summary of the method: (§7)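 VCaP cells treated 24 h at 0.1 or 1.0 µM; percent PIKfyve degradation determined by immunoblotting.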

[12] = target: T1, von Hippel-Lindau disease tumor suppressor/1-phosphatidylinositol 3-phosphate 5-kinase (Homo sapiens); experiment: PROTAC activity at VHL/PIKfyve in human VCaP cells assessed as induction of PIKfyve degradation at 0.1 to 0.3 uM incubated for 24 hrs in presence of VHL ligand, VL285 by immunoblot analysis; type: cell-based; conditions: dose 0.1-0.3 µM; summary of the method: as §3
[13] = target: T1, von Hippel-Lindau disease tumor suppressor/1-phosphatidylinositol 3-phosphate 5-kinase (Homo sapiens); experiment: PROTAC activity at VHL/PIKfyve in human VCaP cells assessed as induction of PIKfyve degradation at 1 uM incubated for 24 hrs by immunoblot analysis; type: cell-based; summary of the method: as §7
CWR22R [14] = experiment: Inhibition of autophagy in human 22Rv1 cells assessed as increase in LC3A/B expression incubated for 24 hrs by immunoblot analysis; type: functional, cell-based; conditions: dose 10-3000 nM; summary of the method: as §1
[15] = target: T1, von Hippel-Lindau disease tumor suppressor/1-phosphatidylinositol 3-phosphate 5-kinase (Homo sapiens); experiment: PROTAC activity at VHL/PIKfyve in human PC-3 cells assessed as downregulation of PIKfyve expression at 10 to 3000 nM measured after 24 hrs by immunoblot analysis; type: cell-based; conditions: dose 10-3000 nM; summary of the method: as §4
[16] = target: T1, von Hippel-Lindau disease tumor suppressor/1-phosphatidylinositol 3-phosphate 5-kinase (Homo sapiens); experiment: PROTAC activity at VHL/PIKfyve in human VCaP cells assessed as induction of PIKfyve degradation incubated for 24 hrs by immunoblot analysis; type: cell-based
Summary of the method: (§8)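 VCaP cells treated with increasing concentrations for 24 h; PIKfyve and GAPDH immunoblotted; percent remaining PIKfyve plotted to determine DC50 and Dmax.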

PC-3 [17] = experiment: Inhibition of autophagy in human PC-3 cells assessed as increase in LC3A/B expression incubated for 24 hrs by immunoblot analysis; type: functional, cell-based; conditions: dose 10-3000 nM; summary of the method: as §1
[18] = target: T1, von Hippel-Lindau disease tumor suppressor/1-phosphatidylinositol 3-phosphate 5-kinase (Homo sapiens); experiment: PROTAC activity at VHL/PIKfyve in human VCaP cells assessed as maximal induction of PIKfyve degradation incubated for 24 hrs by immunoblot analysis relative to control; type: cell-based; summary of the method: as §8
[19] = target: T1, von Hippel-Lindau disease tumor suppressor/1-phosphatidylinositol 3-phosphate 5-kinase (Homo sapiens); experiment: PROTAC activity at VHL/PIKfyve in human VCaP cells assessed as induction of PIKfyve degradation by measuring half life at 100 nM by immunoblot analysis; type: cell-based
[20] = target: T1, von Hippel-Lindau disease tumor suppressor/1-phosphatidylinositol 3-phosphate 5-kinase (Homo sapiens); experiment: PROTAC activity at VHL/PIKfyve in human VCaP cells assessed as induction of PIKfyve degradation at 0.1 to 1 uM incubated for 24 hrs in presence of proteasome inhibitor, bortezomib by immunoblot analysis; type: cell-based; conditions: dose 0.1-1 µM
Summary of the method: (§9)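 VCaP cells treated 24 h at 0.1 and 1 µM, with or without pretreatment by 1 µM bortezomib; PIKfyve and GAPDH immunoblotted.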

VCaP [21] = experiment: Antiproliferative activity against human VCaP cells assessed as inhibition of cell proliferation incubated for 2 weeks by crystal violet staining based analysis; type: functional; conditions: 336 h; summary of the method: as §6
LNCaP [22] = experiment: Inhibition of autophagy in human LNCaP cells assessed as increase in p62 expression incubated for 24 hrs by immunoblot analysis; type: functional, cell-based; conditions: dose 10-3000 nM; summary of the method: as §1
VCaP [23] = experiment: Inhibition of autophagy in human VCaP cells assessed as increase in LC3A/B expression at 300 nM incubated for 4 hrs followed by culturing in compound-free medium for 72 hrs by immunoblot analysis; type: functional, cell-based; summary of the method: as §5
DU-145 [24] = experiment: Induction of massive cytoplasmic vacuolization in human RFP-labeled DU-145 cells at 300 nM incubated for 4 hrs; type: functional, cell-based
LNCaP [25] = experiment: Inhibition of autophagy in human LNCaP cells assessed as increase in LC3A/B expression incubated for 24 hrs by immunoblot analysis; type: functional, cell-based; conditions: dose 10-3000 nM; summary of the method: as §1
[26] = target: T1, von Hippel-Lindau disease tumor suppressor/1-phosphatidylinositol 3-phosphate 5-kinase (Homo sapiens); experiment: PROTAC activity at VHL/PIKfyve in human VCaP cells assessed as induction of PIKfyve degradation at 0.1 to 1 uM incubated for 24 hrs by immunoblot analysis; type: cell-based; conditions: dose 0.1-1 µM; summary of the method: as §9
DU-145 [27] = experiment: Induction of massive cytoplasmic vacuolization in human RFP-labeled DU-145 cells incubated for 24 hrs; type: functional, cell-based; conditions: dose 100-3000 nM
Summary of the method: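 RFP-labeled DU145 cells treated 24 h (300 nM shown); vacuole area per cell quantified from images.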

PC-3 [28] = experiment: Inhibition of autophagy in human PC-3 cells assessed as increase in p62 expression incubated for 24 hrs by immunoblot analysis; type: functional, cell-based; conditions: dose 10-3000 nM; summary of the method: as §1

Cc1cccc(/C=N/Nc2cc(N3CCOCC3)nc(OCCc3ccc(NC(=O)CCCCC(=O)N[C@H](C(=O)N4C[C@H](O)C[C@H]4C(=O)NCc4ccc(-c5scnc5C)cc4)C(C)(C)C)cc3)n2)c1
91%: Activity [13]
522 nM: IC50 (VCaP [10])
inactive: Activity [4] | Activity [12] | Activity [20]
97%: Activity [11]
97.9%: Activity [18]
55.9 nM: IC50 (VCaP [21])
active: Activity [1] | Activity (LTL-331R [2]) | inhibition (CWR22R [3]) Dose-Dependent Effect | Activity (Mus musculus) | Activity (LTL-331R [6]) | Activity [7] | Activity [8] | Activity [9] | inhibition (CWR22R [14]) Dose-Dependent Effect | Activity [15] | Activity [16] Dose-Dependent Effect | inhibition (PC-3 [17]) Dose-Dependent Effect | inhibition (LNCaP [22]) Dose-Dependent Effect | inhibition (VCaP [23]) | Activity (DU-145 [24]) | inhibition (LNCaP [25]) Dose-Dependent Effect | Activity [26] | Activity (DU-145 [27]) Dose-Dependent Effect | inhibition (PC-3 [28]) Dose-Dependent Effect
1.5 h: T1/2 [19]
1200 nM: IC50 (VCaP [5])
